Assay outcomes deposited in PubChem by The Scripps Research Institute Molecular Screening Center.
The list is not random: actives were taken first. Their share in the collection is about 4.6%.
OX1R antag-1 = antagonists of human orexin 1 receptor (OX1R); Orexin/Hypocretin receptor type 1 (Homo sapiens), O43613; OX1R-expressing cells, FRET antagonist read-out; inhibition, % at 6.6 µM; 330,000 tested, 1.8% active; AID 485270, 2010; in the data active means inhibition mostly above about 38%, no sharp cut-off; inactive means mostly below about 40%
GPR7 antagonist = GPR7 receptor antagonists, primary screen, cell-based, fluorescence, single concentration; Neuropeptides B/W receptor type 1 (Homo sapiens), P48145; GPR7-expressing cells, fluorescence antagonist assay; inhibition, % at 4.4 µM; 290,000 tested, 1.1% active; AID 1861, 2009; in the data active means inhibition above about 16%, passing the limit was not always enough;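 further: cells stimulated with the agonist NPW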
Target sequence (P48145 whole entry, looked up): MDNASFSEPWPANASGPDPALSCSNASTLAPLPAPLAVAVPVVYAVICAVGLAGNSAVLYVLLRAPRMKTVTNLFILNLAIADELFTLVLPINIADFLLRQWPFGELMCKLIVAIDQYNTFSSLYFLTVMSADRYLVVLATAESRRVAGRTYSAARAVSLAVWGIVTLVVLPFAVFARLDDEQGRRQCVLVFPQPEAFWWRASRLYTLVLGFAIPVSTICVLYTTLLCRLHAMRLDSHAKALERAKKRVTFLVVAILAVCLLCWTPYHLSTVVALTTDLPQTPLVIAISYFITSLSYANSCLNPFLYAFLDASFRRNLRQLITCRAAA
TAAR1 antag = human TAAR1 antagonists, primary screen, Fluo-8 calcium fluorescence, CHO RD-HGA16 cells; Trace amine-associated receptor 1 (Homo sapiens), Q96RJ0; antagonist; inhibition, % at 3 µM; 360,000 tested, 1.5% active;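 active means inhibition above a per-plate cutoff, the mean inhibition of test compounds on that plate plus 3 SD, cut at about 49% in these data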
Target sequence (Q96RJ0 whole entry, looked up): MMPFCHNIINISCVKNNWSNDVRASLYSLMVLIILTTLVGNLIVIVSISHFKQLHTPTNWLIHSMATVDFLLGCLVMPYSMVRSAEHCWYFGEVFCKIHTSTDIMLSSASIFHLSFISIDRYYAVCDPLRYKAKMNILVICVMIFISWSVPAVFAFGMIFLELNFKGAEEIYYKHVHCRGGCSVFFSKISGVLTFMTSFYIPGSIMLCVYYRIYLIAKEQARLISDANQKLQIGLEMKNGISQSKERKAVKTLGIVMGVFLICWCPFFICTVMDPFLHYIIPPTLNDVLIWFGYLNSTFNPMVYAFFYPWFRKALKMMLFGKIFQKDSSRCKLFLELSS
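Test system: RD-HGA16 CHO cells with stable hTAAR1 and Gα16 / Probe or stimulus: EC80 β-phenethylamine stimulus / Times: seeding 17-24 h prior, 75-min 37 °C, 30-min RT dye loading / Detection: Fluo-8 calcium-sensitive fluorescence / Read-out basis: % inhibition scaled between DMSO and EC80 PEA controls / Repeats: singlicate, one well per test compound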
OX1R antag-2 = OX1R (HCRTR1) antagonists, primary screen, fluorescence, CHO/OX1R cells, Fluo-8 calcium, orexin A. Orexin/Hypocretin receptor type 1 (Homo sapiens), O43613. Fluo-8 calcium fluorescence. inhibition, % at 5 µM. 330,000 tested, 0.43% active. AID 434989, 2010;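 active means inhibition above its plate's threshold, mean inhibition of all tested compounds on the plate plus 3 SD, cut at about 37% in these data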
TAAR1 agonist = human TAAR1 agonists, primary screen, Fluo-8 calcium fluorescence, CHO RD-HGA16 cells; Trace amine-associated receptor 1 (Homo sapiens), Q96RJ0; vehicle wells 0%, saturating PEA agonist 100%; activation, % at 3 µM; 360,000 tested, 0.99% active;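 active means activation above the mean activation of all test compounds in the run plus 3 SD, cut at about 38% in these data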
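Benchmarks: low control DMSO, high control PEA (EC100); System: CHO RD-HGA16 cells carrying human TAAR1 plus Gα16; Detection: Fluo-8 fluorescence, 5 s baseline then 140 s kinetic read; Schedule: 17-24 h plating, Fluo-8 75 min 37 °C, 30 min RT; Read-out basis: % activation from peak over basal fluorescence ratio, DMSO-to-PEA scaled.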
CHO parental Ca = ATP-evoked calcium signal inhibitors, parental CHO, primary screen, counter-screen for OX1R antagonist project, cell-based, fluorescence, Fluo-8 calcium dye | AID 463079, 2010 | 330,000 tested, 0.63% active | inhibition, % at 5.6 µM | parental CHO-K1, ATP-induced calcium, Fluo-8 fluorescence;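 active means inhibition above that plate's mean sample inhibition plus 3 SD, cut at about 26% in these data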
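Assay system: untransfected parental CHO cell line. Also added: ATP agonist challenge. Dosing: one dose, 5.6 µM nominal. Measured by: Fluo-8 fluorescence. Read-out: % inhibition. Benchmarks: ATP wells versus no-ATP DMSO wells. Repeats: no replicates.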
GPR7 antag cf = GPR7 receptor antagonists, confirmation, cell-based, fluorescence, single concentration | shares compounds with GPR7 antagonist | GPR7-expressing cells, calcium fluorescence antagonist mode | inhibition, % at 4.4 µM | 2,400 tested, 52% active | AID 1952, 2009; in the data active means inhibition above about 24%;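 further: stimulated with the GPR7 agonist NPW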
MCHR1 antag = MCHR1 antagonists in cells, counter-screen for GPR7 antagonist project, cell-based, fluorescence, human. inhibition, % at 4.4 µM. 2,400 tested, 62% active. shares compounds with GPR7 antagonist. MCHR1-expressing cells, fluorescence antagonist assay. AID 2148, 2009; in the data active means inhibition above about 22%
Of the large screens only hits and unclear results are named; the others gave an inactive call (follow-up assays come after a bar, where shown).

CCN(CC)C(=O)C1=C(C)N(CCCOC)C(=O)C(CC(=O)NCc2cccs2)C1 (centres undefined)	none (no result: OX1R antag-1, GPR7 antagonist, OX1R antag-2, CHO parental Ca)
O=C(COc1ccc(Cl)cc1)Nc1ccc2c(c1)C(=O)NC2=O	GPR7 antagonist 33 | GPR7 antag cf 24 | MCHR1 antag 27
CCC1=NN(C(=O)COc2ccccc2)C(O)(c2ccc(Br)cc2)C1 (centres undefined)	none
CCOc1ccc(C(=O)/C=C/c2ccc(SC)cc2)cc1	GPR7 antagonist 36.8 | GPR7 antag cf 41.4 | MCHR1 antag 44.9
Cc1ccc(OCC(=O)Nc2ccc3c(c2)C(=O)NC3=O)cc1	GPR7 antagonist 28 | GPR7 antag cf 40 | MCHR1 antag 35
O=C(C(Cc1ccccc1)n1cccc1)N1CCN(Cc2ccccc2)CC1 (centres undefined)	GPR7 antagonist 24.8 (no result: TAAR1 antag, TAAR1 agonist) | GPR7 antag cf inactive | MCHR1 antag inactive
Cc1ccc(CNC(=O)COC(=O)CCOc2ccc(C)cc2)cc1	none (no result: GPR7 antagonist)
O=C(NCc1ccccc1)c1c(Cl)nc(Cl)c(Cl)c1Cl	GPR7 antagonist 76 | GPR7 antag cf 87 | MCHR1 antag 45
CC(CCn1cccn1)NC(=O)c1cc(COc2ccc(F)cc2Cl)on1 (centres undefined)	GPR7 antagonist 33.8 | GPR7 antag cf inactive | MCHR1 antag inactive
O=C1/C(=C/c2ccc(S(=O)(=O)O)cc2S(=O)(=O)O)CCc2ccccc21	none (no result: OX1R antag-1, GPR7 antagonist, OX1R antag-2, CHO parental Ca)
CCNC(=O)N1CCN(c2ccc(N3CCN(Cc4ccccc4)[C@H](C)C3)c(C)c2)[C@H](C)C1	none (no result: OX1R antag-1, GPR7 antagonist, OX1R antag-2, CHO parental Ca)
CC[C@@H]1C(=O)[C@H](Cc2ccccc2)[C@H]2CCCC(=O)N3CC[C@@H]1[C@@H]23	none (no result: OX1R antag-1, GPR7 antagonist, OX1R antag-2, CHO parental Ca)
O=c1oc(C2(O)CCCCC2)cc2ccc(Br)cc12	none (no result: GPR7 antagonist)
Cc1cc(C(=O)N2CCC(Cc3ccccc3)CC2)ccc1[N+](=O)[O-]	none (no result: GPR7 antagonist) | MCHR1 antag inactive
CN1CCCC(CN2c3ccccc3Sc3ccccc32)C1 (centres undefined)	GPR7 antagonist 35 | GPR7 antag cf 51 | MCHR1 antag 34
Cc1ccc(S(=O)(=O)NN=CC=CC=NNS(=O)(=O)c2ccc(C)cc2)cc1	none (no result: OX1R antag-1, GPR7 antagonist, OX1R antag-2, CHO parental Ca)
COc1ccc(CC(=O)N2CCN=C2SCc2cccc([N+](=O)[O-])c2)cc1	GPR7 antagonist 21.3 | GPR7 antag cf 41.0 | MCHR1 antag 58.4
O=C(CSc1nnnn1-c1cccc2c1CCCC2)NC1CCCC1	GPR7 antagonist 33.7 | GPR7 antag cf inactive | MCHR1 antag 25.9
O=C(Nc1ccc2c(c1)OCO2)Nc1ccc(F)cc1F	none
O=C(c1ccc(Cl)c(NC2=NC3CS(=O)(=O)CC3S2)c1)N1CCN(c2ccccc2)CC1 (centres undefined)	none
Cc1nn(Cc2ccc(F)cc2)c(C)c1NC(=O)c1cnn2c1NC(c1cccs1)CC2C(F)(F)F (centres undefined)	none
CCn1c(/C=C2\C(=O)N(C)c3ccccc32)nc2ccccc2c1=O	none
N#CC(c1ccc(Cl)cc1)c1ccc2c(C(F)(F)F)cc(C(F)(F)F)nc2n1 (centres undefined)	GPR7 antagonist 33 | GPR7 antag cf 59 | MCHR1 antag 50
CCCN1Cc2cccc(C(=O)NC(CC(=O)OCC)c3ccc(OC(C)C)cc3)c2C1=O (centres undefined)	none
N=c1n(CCO)c2ccccc2n1CCOc1ccc(Cl)cc1Cl	GPR7 antagonist 30.7 | GPR7 antag cf 57.5 | MCHR1 antag 43.0
COc1cc(OC)c(CN2CCC(Cc3ccccc3)CC2)cc1Br	none
COc1cccc(/C=N/NC(=O)N/N=C/c2cccc(OC)c2O)c1O	none
COn1c2c(c3c4no[n+]([O-])c4ccc31)CCCC2	none
C/C(CC(=O)Nc1cccc2c1CCCC2)=N\NC(=O)c1ccccc1N	GPR7 antagonist 24.5 | GPR7 antag cf inactive | MCHR1 antag inactive
COc1ccc(S(=O)(=O)N2CCC(C(=O)N(CC(C)C)C3CCS(=O)(=O)C3)CC2)cc1OC (centres undefined)	none (no result: GPR7 antagonist)
CCC(=O)N1CCc2cc(S(=O)(=O)N(CC)c3cccc(C)c3)ccc21	none
CC(C)OC(=O)CSc1nnc(CNc2ccc(Cl)cc2)n1Cc1ccccc1	GPR7 antagonist 26.5, OX1R antag-2 53.3, CHO parental Ca 55.0 | GPR7 antag cf 23.8 | MCHR1 antag 51.3
CCC(C)[C@H](NC(=O)C1(c2ccccc2)CCN(C(=O)OC(C)(C)C)CC1)C(=O)N[C@@H](C(=O)O)c1ccccc1 (some centres undefined)	GPR7 antagonist 27.3 | GPR7 antag cf inactive | MCHR1 antag inactive
CCCOc1ccc(-c2csc3nc[nH]c(=O)c23)cc1	none
c1ccc(-c2cc(-c3ccccc3)ncn2)cc1	none (no result: GPR7 antagonist)
O=S(=O)(NCCc1cn2ccccc2n1)c1ccc2c(c1)OCCO2	none
COc1ccccc1OCC(O)Cn1c(=N)n(Cc2ccccc2)c2ccccc21 (centres undefined)	GPR7 antagonist 25.3 | GPR7 antag cf 28.5 | MCHR1 antag 35.2
CCn1c(COc2ccc(C)cc2)nnc1SCC(=O)NCc1ccco1	GPR7 antagonist 24.1 | GPR7 antag cf inactive | MCHR1 antag inactive
O=C(c1ccccc1)N(NC(=O)C(O)(c1ccccc1)c1ccccc1)c1cccc(F)c1	GPR7 antagonist 37 | GPR7 antag cf inactive | MCHR1 antag 64
Cc1ccc(NC(=O)C2CCN(S(=O)(=O)c3ccc(N4CCCC4=O)cc3)CC2)cc1Cl	GPR7 antagonist 38.5, CHO parental Ca 64.4 | GPR7 antag cf 52.4 | MCHR1 antag 61.3
CCC(=O)N(C(=O)CC)N1CCN(c2ccncc2S(=O)(=O)N2CCCCC2)CC1	GPR7 antagonist 34.4 | GPR7 antag cf 44.5 | MCHR1 antag 30.0
CCC(c1nnnn1CCc1ccccc1)N1CCN(C(=O)c2ccco2)CC1 (centres undefined)	GPR7 antagonist 21.3 | GPR7 antag cf inactive | MCHR1 antag inactive
